Results reported in ChEMBL document CHEMBL3120102, “Structure-based design, synthesis and biological evaluation of novel anthra[1,2-d]imidazole-6,11-dione homologues as potential antitumor agents” (2013).

Columns and labels:
MDA-MB-231 = assay: Cytotoxicity against human MDA-MB-231 cells assessed as cell growth at 10 uM after 48 hrs by SRB assay; format: functional; conditions: MDA-MB-231, 48 h, read-out: Activity
Procedure, shortened: (§1)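 First stage of the NCI 60 human tumour cell line screen: a single dose is tested against every line. Cell growth is read as cellular protein by sulforhodamine B colorimetry after 48 h of drug exposure, with reference to a time-zero control and to untreated plates.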

LOX IMVI = assay: Cytotoxicity against human LOXIMVI cells assessed as cell growth at 10 uM after 48 hrs by SRB assay; format: functional; conditions: read-out: Activity
Procedure, shortened: (§2)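 NCI 60-cell-line screen, first stage: compound at a single dose of […] (unit as printed) for 48 h. Cellular protein was measured by sulforhodamine B colorimetry. Growth was determined using a time-zero cell control and plates not exposed to drug.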

UACC-62 = assay: Cytotoxicity against human UACC62 cells assessed as cell growth at 10 uM after 48 hrs by SRB assay; format: functional; conditions: UACC-62, 48 h, read-out: Activity
Procedure, shortened: (§3)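 First stage of the NCI 60 human tumour cell line screen, with each compound tested at a single dose of 10. Cellular protein measured by sulforhodamine B colorimetry after 48 h drug exposure. Growth is calculated against a time-zero cell control and against plates not exposed to drug.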

U-251 = assay: Cytotoxicity against human U251 cells assessed as cell growth at 10 uM after 48 hrs by SRB assay; format: functional; conditions: U-251, 48 h, read-out: Activity; procedure, shortened: as §3
IGROV-1 = assay: Cytotoxicity against human IGROV1 cells assessed as cell growth at 10 uM after 48 hrs by SRB assay; format: functional; conditions: IGROV-1, 48 h, read-out: Activity
RPMI-8226 = assay: Cytotoxicity against human RPMI8226 cells assessed as cell growth at 10 uM after 48 hrs by SRB assay; format: functional; conditions: RPMI-8226, 48 h, read-out: Activity; procedure, shortened: as §1
HL-60(TB) = assay: Cytotoxicity against human HL-60(TB) cells assessed as cell growth at 10 uM after 48 hrs by SRB assay; format: functional; conditions: HL-60, 48 h, read-out: Activity
Procedure, shortened: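 NCI 60-cell panel first-stage screen at a single dose in the HL-60(TB) leukemia line. Cellular protein was measured by sulforhodamine B colorimetry after 48 h of drug exposure. Growth was referenced to a time-zero cell control and to plates not exposed to drug.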

[1] = Cytotoxicity against human OVCAR4 cells assessed as cell growth at 10 uM after 48 hrs by SRB assay; format: functional; conditions: OVCAR-4, 48 h, read-out: Activity; procedure, shortened: as §1
SN12C = assay: Cytotoxicity against human SN12C cells assessed as cell growth at 10 uM after 48 hrs by SRB assay; format: functional; conditions: read-out: Activity; procedure, shortened: as §1
HOP-92 = assay: Cytotoxicity against human HOP92 cells assessed as cell growth at 10 uM after 48 hrs by SRB assay; format: functional; conditions: HOP-92, 48 h, read-out: Activity; procedure, shortened: as §2
MOLT-4 = assay: Cytotoxicity against human MOLT4 cells assessed as cell growth at 10 uM after 48 hrs by SRB assay; format: functional; conditions: MOLT-4, 48 h, read-out: Activity; procedure, shortened: as §1
[2] = Cytotoxicity against human UACC257 cells assessed as cell growth at 10 uM after 48 hrs by SRB assay; format: functional; conditions: UACC-257, 48 h, read-out: Activity; procedure, shortened: as §3
HCC 2998 = assay: Cytotoxicity against human HCC2998 cells assessed as cell growth at 10 uM after 48 hrs by SRB assay; format: functional; conditions: HCC 2998, 48 h, read-out: Activity
OVCAR-8 = assay: Cytotoxicity against human OVCAR8 cells assessed as cell growth at 10 uM after 48 hrs by SRB assay; format: functional; conditions: OVCAR-8, 48 h, read-out: Activity; procedure, shortened: as §1
SK-OV-3 = assay: Cytotoxicity against human SKOV3 cells assessed as cell growth at 10 uM after 48 hrs by SRB assay; format: functional; conditions: SK-OV-3, 48 h, read-out: Activity; procedure, shortened: as §1
[3] = Cytotoxicity against human H1299 cells assessed as cell viability at 1 uM after 48 hrs by MTT assay; format: functional; conditions: NCI-H1299, 48 h, read-out: Activity
Procedure, shortened: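 About 2×10³ H1299 cells per well were grown for 24 h at 37 °C in 5% CO2. Compound was dissolved in DMSO immediately before use, diluted in complete medium and left on cells for 48 h. MTT was then added for 4 h at 37 °C, followed by SDS/DMF lysis buffer for 16 h at 37 °C. Absorbance was read at 550 nm.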

[4] = Cytotoxicity against human OVCAR5 cells assessed as cell growth at 10 uM after 48 hrs by SRB assay; format: functional; conditions: OVCAR-5, 48 h, read-out: Activity; procedure, shortened: as §1
A498 = assay: Cytotoxicity against human A498 cells assessed as cell growth at 10 uM after 48 hrs by SRB assay; format: functional; conditions: A498, 48 h, read-out: Activity
[5] = target: Telomerase reverse transcriptase (Homo sapiens) (UniProt O14746); assay: Inhibition of human tert transcriptional activity assessed as SEAP activity at 100 uM after 24 hrs by SEAP reporter assay; parameters: scale not given: the % may be the effect or the level left
Telomerase reverse transcriptase (Homo sapiens), sequence (O14746 whole entry): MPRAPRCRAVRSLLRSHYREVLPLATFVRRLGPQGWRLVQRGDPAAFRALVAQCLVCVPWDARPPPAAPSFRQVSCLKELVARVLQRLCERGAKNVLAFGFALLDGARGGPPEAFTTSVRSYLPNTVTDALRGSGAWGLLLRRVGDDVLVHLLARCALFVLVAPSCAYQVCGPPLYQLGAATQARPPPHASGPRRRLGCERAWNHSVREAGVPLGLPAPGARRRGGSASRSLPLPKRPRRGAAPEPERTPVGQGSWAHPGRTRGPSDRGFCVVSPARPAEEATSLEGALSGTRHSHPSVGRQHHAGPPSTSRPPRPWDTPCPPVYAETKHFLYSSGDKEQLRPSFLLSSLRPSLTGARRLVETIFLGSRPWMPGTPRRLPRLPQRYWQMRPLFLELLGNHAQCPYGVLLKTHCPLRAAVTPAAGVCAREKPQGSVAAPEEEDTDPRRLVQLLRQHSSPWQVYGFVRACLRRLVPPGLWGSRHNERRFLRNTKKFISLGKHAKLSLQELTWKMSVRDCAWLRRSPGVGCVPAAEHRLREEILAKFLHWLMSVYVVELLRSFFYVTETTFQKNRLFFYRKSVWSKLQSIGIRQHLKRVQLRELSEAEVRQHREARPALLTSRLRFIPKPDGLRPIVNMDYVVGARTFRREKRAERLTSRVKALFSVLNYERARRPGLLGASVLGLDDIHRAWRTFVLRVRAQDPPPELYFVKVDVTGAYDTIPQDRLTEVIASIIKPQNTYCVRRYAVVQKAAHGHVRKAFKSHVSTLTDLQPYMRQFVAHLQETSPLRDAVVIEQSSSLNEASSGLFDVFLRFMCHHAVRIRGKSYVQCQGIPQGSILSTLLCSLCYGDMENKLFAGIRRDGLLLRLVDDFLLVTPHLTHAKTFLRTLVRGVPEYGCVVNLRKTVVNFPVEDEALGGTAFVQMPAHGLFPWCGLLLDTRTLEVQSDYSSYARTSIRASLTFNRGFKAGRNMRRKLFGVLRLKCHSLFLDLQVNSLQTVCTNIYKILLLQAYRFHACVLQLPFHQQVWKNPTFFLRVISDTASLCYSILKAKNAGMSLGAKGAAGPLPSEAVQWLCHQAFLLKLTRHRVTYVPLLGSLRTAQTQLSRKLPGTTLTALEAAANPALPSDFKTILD
Procedure, shortened: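 Reporter assay for hTERT transcriptional activity using secreted alkaline phosphatase. About 2 × 10³ cells per well were grown for 24 h at 37 °C, then given fresh medium. Buffer was added to the medium: 2 M diethanolamine, 1 mM MgCl2 and 20 mM L-homoarginine. p-Nitrophenyl phosphate was added to 12 mM final. The rate of absorbance increase was read at 405 nm.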

SNB-75 = assay: Cytotoxicity against human SNB75 cells assessed as cell growth at 10 uM after 48 hrs by SRB assay; format: functional; conditions: SNB-75, 48 h, read-out: Activity; procedure, shortened: as §3
DU-145 = assay: Cytotoxicity against human DU145 cells assessed as cell growth at 10 uM after 48 hrs by SRB assay; format: functional; conditions: DU-145, 48 h, read-out: Activity; procedure, shortened: as §2
SF-268 = assay: Cytotoxicity against human SF268 cells assessed as cell growth at 10 uM after 48 hrs by SRB assay; format: functional; conditions: SF-268, 48 h, read-out: Activity; procedure, shortened: as §1
CCRF-CEM = assay: Cytotoxicity against human CCRF-CEM cells assessed as cell growth at 10 uM after 48 hrs by SRB assay; format: functional; conditions: read-out: Activity
HCT-116 = assay: Cytotoxicity against human HCT116 cells assessed as cell growth at 10 uM after 48 hrs by SRB assay; format: functional; conditions: HCT-116, 48 h, read-out: Activity
SK-MEL-28 = assay: Cytotoxicity against human SK-MEL-28 cells assessed as cell growth at 10 uM after 48 hrs by SRB assay; format: functional; conditions: SK-MEL-28, 48 h, read-out: Activity; procedure, shortened: as §1
MDA-MB-435 = assay: Cytotoxicity against human MDA-MB-435 cells assessed as cell growth at 10 uM after 48 hrs by SRB assay; format: functional; conditions: MDA-MB-435, 48 h, read-out: Activity; procedure, shortened: as §1
BT-549 = assay: Cytotoxicity against human BT549 cells assessed as cell growth at 10 uM after 48 hrs by SRB assay; format: functional; conditions: BT-549, 48 h, read-out: Activity; procedure, shortened: as §2
RXF 393 = assay: Cytotoxicity against human RXF393 cells assessed as cell growth at 10 uM after 48 hrs by SRB assay; format: functional; conditions: RXF 393, 48 h, read-out: Activity; procedure, shortened: as §1
M14 = assay: Cytotoxicity against human M14 cells assessed as cell growth at 10 uM after 48 hrs by SRB assay; format: functional; conditions: M14, 48 h, read-out: Activity; procedure, shortened: as §2

Row | SMILES | growth at 10 µM (MDA-MB-231) | growth at 10 µM (LOX IMVI) | growth at 10 µM (UACC-62) | growth at 10 µM (U-251) | growth at 10 µM (IGROV-1) | growth at 10 µM (RPMI-8226) | growth at 10 µM (HL-60(TB)) | growth at 10 µM [1] | growth at 10 µM (SN12C) | growth at 10 µM (HOP-92) | growth at 10 µM (MOLT-4) | growth at 10 µM [2] | growth at 10 µM (HCC 2998) | growth at 10 µM (OVCAR-8) | growth at 10 µM (SK-OV-3) | viability at 1 µM [3] | growth at 10 µM [4] | growth at 10 µM (A498) | Activity [5] | growth at 10 µM (SNB-75) | further results
1 | CCCSc1nc2ccc3c(c2[nH]1)C(=O)c1ccccc1C3=O | 26.4% | 62.6% | 51.1% | 63% | 53.7% | 71.8% | 74.2% | 42.2% | 80.4% | 17.2% | 68.1% | 86.3% | 81.9% | 44.7% | 38.9% | 91% | 99.7% | 57.3% | 33% | -9.55% | growth at 10 µM (DU-145): 69.3%; growth at 10 µM (SF-268): 47.8%; growth at 10 µM (CCRF-CEM): 70.8%; growth at 10 µM (HCT-116): 47.7%; growth at 10 µM (SK-MEL-28): 92.6%; growth at 10 µM (MDA-MB-435): 77.4%; growth at 10 µM (BT-549): 76%; growth at 10 µM (RXF 393): 20.1%; growth at 10 µM (M14): 90%
2 | CCSc1nc2ccc3c(c2[nH]1)C(=O)c1ccccc1C3=O | 84.8% | 36.7% | 47.6% | 65% | 73.4% | 28.5% | 62.6% | 55% | 67.9% | 75.3% | 101% | 112% | 89.4% | 96.8% | 24.7% | 109% | 85.4% | 75.5% | 17% | 73.3% | growth at 10 µM (DU-145): 64.5%; growth at 10 µM (SF-268): 75.7%; growth at 10 µM (CCRF-CEM): 36.9%; growth at 10 µM (HCT-116): 68.8%; growth at 10 µM (SK-MEL-28): 97.7%; growth at 10 µM (MDA-MB-435): 68.4%; growth at 10 µM (BT-549): 55.8%; growth at 10 µM (RXF 393): 99.9%; growth at 10 µM (M14): 67.1%
3 | CN(C)CCCSc1nc2ccc3c(c2[nH]1)C(=O)c1ccccc1C3=O | 56.2% | 28.6% | 75.4% | 74.1% | 30.9% | -13.7% | 12.7% | 29.7% | 37.7% | 16% | -2.9% | 114% | 72.7% | 61.9% | 32.4% | 108% | 87.9% | 76.2% | 15% | 50.5% | growth at 10 µM (DU-145): 36.4%; growth at 10 µM (SF-268): 53.1%; growth at 10 µM (CCRF-CEM): 8.49%; growth at 10 µM (HCT-116): 27.6%; growth at 10 µM (SK-MEL-28): 102%; growth at 10 µM (MDA-MB-435): 72.2%; growth at 10 µM (BT-549): 75.8%; growth at 10 µM (RXF 393): 38.4%; growth at 10 µM (M14): 77.3%
4 | O=C1c2ccccc2C(=O)c2c1ccc1nc3n(c21)CCS3 | 94% | 65.9% | 73.1% | 72.5% | 62.3% | 71.7% | 78.8% | 89.3% | 74.9% | 88.7% | 58.4% | 80.6% | 94.8% | 75.4% | 87.4% | 115% | 105% | 73.7% | 48% | 95.6% | growth at 10 µM (DU-145): 68.8%; growth at 10 µM (SF-268): 56.1%; growth at 10 µM (CCRF-CEM): 66.8%; growth at 10 µM (HCT-116): 68.4%; growth at 10 µM (SK-MEL-28): 109%; growth at 10 µM (MDA-MB-435): 83.1%; growth at 10 µM (BT-549): 87.9%; growth at 10 µM (RXF 393): 46.5%; growth at 10 µM (M14): 78.5%
5 | O=C1c2ccccc2C(=O)c2c1ccc1[nH]c(=S)[nH]c21 | 108% | 84% | 84.2% | 88.8% | 138% | 101% | 97.6% | 91.6% | 88% | 65.5% | 109% | 105% | 114% | 140% | 103% | 101% | 129% | 94.3% | 31% | 101% | growth at 10 µM (DU-145): 99.3%; growth at 10 µM (SF-268): 90.3%; growth at 10 µM (CCRF-CEM): 61.9%; growth at 10 µM (HCT-116): 96.3%; growth at 10 µM (SK-MEL-28): 118%; growth at 10 µM (MDA-MB-435): 114%; growth at 10 µM (BT-549): 114%; growth at 10 µM (RXF 393): 142%; growth at 10 µM (M14): 101%
6 | O=C1c2ccccc2C(=O)c2c1ccc1nc(SCCN3CCCC3)[nH]c21 | 63.5% | 11.9% | 81% | 69.1% | 23.2% | -60.2% | 37.4% | 57.2% | 52.9% | 35.2% | 30.9% | 92.8% | 71.5% | 49.4% | 55.6% | 90% | 87.5% | 71.4% | 36% | 81.8% | growth at 10 µM (DU-145): 17.9%; growth at 10 µM (SF-268): 42%; growth at 10 µM (CCRF-CEM): -15.4%; growth at 10 µM (HCT-116): 38.8%; growth at 10 µM (SK-MEL-28): 100%; growth at 10 µM (MDA-MB-435): 66.5%; growth at 10 µM (BT-549): 78.6%; growth at 10 µM (RXF 393): 22.3%; growth at 10 µM (M14): 70.9%
